Experimental data taken from ChEMBL document CHEMBL4118097, “Selective Inhibitors of Dual Leucine Zipper Kinase (DLK, MAP3K12) with Activity in a Model of Alzheimer's Disease” (J Med Chem, 2017).

What was measured:
[1] = molecular target: Receptor-interacting serine/threonine-protein kinase 2 (Homo sapiens) (UniProt O43353); assay: Inhibition of recombinant His-tagged human RIPK2 catalytic domain (1 to 299 residues) expressed in baculovirus expression system at 1 uM by FRET assay relative to control
Method in brief: (§1)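 Single-concentration screen at 1 μM in Life Technologies SelectScreen, across a 220-kinase panel. Z′-LYTE format measures phosphorylation of a labeled peptide by FRET. Results are reported as percent inhibition.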

[2] = molecular target: Gamma-aminobutyric acid type B receptor subunit 1 (Homo sapiens) (UniProt Q9UBS5); assay: Binding affinity to GABA-B1b (unknown origin) at 10 uM relative to control
Method in brief: (§2)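 Broad radioligand-binding and enzyme screening panel covering 42 targets (biogenic amine and neuropeptide receptors, ion channels, neurotransmitter transporters, acetylcholinesterase). Single test concentration of 10 μM. Results expressed as binding relative to control, with a hit defined as >50% of control.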

[3] = molecular target: Dual specificity tyrosine-phosphorylation-regulated kinase 1A (Homo sapiens) (UniProt Q13627); assay: Inhibition of full length recombinant GST-tagged human DYRK1A expressed in baculovirus expression system at 1 uM by FRET assay relative to control
[4] = molecular target: Dual specificity tyrosine-phosphorylation-regulated kinase 4 (Homo sapiens) (UniProt Q9NR20); assay: Inhibition of full length recombinant GST-tagged human DYRK4 expressed in baculovirus expression system at 1 uM by FRET assay relative to control
[5] = molecular target: Ephrin type-A receptor 8 (Homo sapiens) (UniProt P29322); assay: Inhibition of recombinant GST-tagged human EphA8 cytoplasmic domain expressed in baculovirus expression system at 1 uM by FRET assay relative to control
Method in brief: (§3)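 Single-point screen at 1 μM compound in a 220-kinase panel run by Life Technologies (SelectScreen). Z′-LYTE format: phosphorylation of a labeled peptide substrate read by FRET. Values are reported as percent inhibition.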

[6] = molecular target: Tyrosine-protein kinase Blk (Homo sapiens) (UniProt P51451); assay: Inhibition of recombinant full length His-tagged human Blk cytoplasmic domain expressed in Baculovirus expression system at 1 uM by FRET assay relative to control
[7] = molecular target: Testis-specific serine/threonine-protein kinase 1 (Homo sapiens) (UniProt Q9BXA7); assay: Inhibition of recombinant full length His-tagged human TSSK1 expressed in baculovirus expression system at 1 uM by FRET assay relative to control
[8] = molecular target: Cyclin-dependent kinase 5/CDK5 activator 1 (Homo sapiens) (UniProt Q00535+Q15078); assay: Inhibition of recombinant full length His/GST-tagged human CDK5/p25 expressed in baculovirus expression system at 1 uM by FRET assay relative to control
[9] = molecular target: Serine/threonine-protein kinase DCLK2 (Homo sapiens) (UniProt Q8N568); assay: Inhibition of full length recombinant GST-tagged human DCAMKL2 expressed in baculovirus expression system at 1 uM by FRET assay relative to control
[10] = molecular target: Endothelin-1 receptor (Homo sapiens) (UniProt P25101); assay: Binding affinity to recombinant human ETA receptor at 10 uM relative to control; method in brief: as §2
[11] = molecular target: Proto-oncogene tyrosine-protein kinase Src (Homo sapiens) (UniProt P12931); assay: Inhibition of recombinant full length C-terminal His-tagged human Src cytoplasmic domain expressed in baculovirus expression system at 1 uM by FRET assay relative to control; method in brief: as §1
[12] = molecular target: MAP kinase-interacting serine/threonine-protein kinase 1 (Homo sapiens) (UniProt Q9BUB5); assay: Inhibition of recombinant human N-terminal full length GST-tagged MKNK1 expressed in baculovirus at 1 uM by FRET assay relative to control
[13] = molecular target: Cyclin-dependent kinase 1/cyclin B1 (Homo sapiens) (UniProt P06493+P14635); assay: Inhibition of recombinant full length His-tagged human CDK1/CyclinB expressed in baculovirus expression system at 1 uM by FRET assay relative to control
[14] = molecular target: Serine/threonine-protein kinase pim-1 (Homo sapiens) (UniProt P11309); assay: Inhibition of full length His-tagged human PIM1 expressed in baculovirus expression system at 1 uM by FRET assay relative to control
[15] = molecular target: Tyrosine-protein kinase Mer (Homo sapiens) (UniProt Q12866); assay: Inhibition of recombinant GST-tagged human Mer cytoplasmic domain expressed in baculovirus expression system at 1 uM by FRET assay relative to control; method in brief: as §3
[16] = molecular target: Macrophage-stimulating protein receptor (Homo sapiens) (UniProt Q04912); assay: Inhibition of recombinant GST-tagged human Ron cytoplasmic domain ([…] to 1400 residues) expressed in baculovirus expression system at 1 uM by FRET assay relative to control; method in brief: as §3
[17] = molecular target: Beta-2 adrenergic receptor (Homo sapiens) (UniProt P07550); assay: Binding affinity to recombinant human beta2 adrenergic receptor at 10 uM relative to control; method in brief: as §2
[18] = molecular target: Protein kinase C alpha type (Homo sapiens) (UniProt P17252); assay: Inhibition of recombinant full length human PKCalpha expressed in baculovirus expression system at 1 uM by FRET assay relative to control
[19] = molecular target: Peroxisome proliferator-activated receptor alpha (Homo sapiens) (UniProt Q07869); assay: Binding affinity to recombinant human PPARalpha at 10 uM relative to control; method in brief: as §2
[20] = molecular target: PAS domain-containing serine/threonine-protein kinase (Homo sapiens) (UniProt Q96RG2); assay: Inhibition of recombinant GST-tagged human PASK catalytic domain expressed in baculovirus expression system at 1 uM by FRET assay relative to control; method in brief: as §3
[21] = molecular target: Phosphorylase b kinase gamma catalytic chain, liver/testis isoform (Homo sapiens) (UniProt P15735); assay: Inhibition of recombinant full length GST-tagged human PHKgamma2 expressed in baculovirus expression system at 1 uM by FRET assay relative to control; method in brief: as §1
[22] = molecular target: MAP kinase-activated protein kinase 5 (Homo sapiens) (UniProt Q8IW41); assay: Inhibition of full length recombinant His-tagged human PRAK expressed in baculovirus expression system at 1 uM by FRET assay relative to control
[23] = molecular target: Mitogen-activated protein kinase kinase kinase 11 (Homo sapiens, UniProt Q16584); assay: Inhibition of recombinant human full length GST-tagged MLK3 expressed in baculovirus expression system by FRET assay
[24] = molecular target: Mitogen-activated protein kinase kinase kinase 5 (Homo sapiens) (UniProt Q99683); assay: Inhibition of recombinant full length GST-tagged human ASK1 expressed in baculovirus expression system at 1 uM by FRET assay relative to control; method in brief: as §1
[25] = molecular target: cGMP-dependent protein kinase 1 (Homo sapiens) (UniProt Q13976); assay: Inhibition of PKG1alpha (unknown origin) at 1 uM by FRET assay relative to control
[26] = molecular target: Tyrosine-protein kinase Fes/Fps (Homo sapiens) (UniProt P07332); assay: Inhibition of recombinant full length His-tagged human FES cytoplasmic domain expressed in baculovirus expression system at 1 uM by FRET assay relative to control
[27] = molecular target: Mitogen-activated protein kinase kinase kinase 8 (Homo sapiens) (UniProt P41279); assay: Inhibition of recombinant GST-tagged human Cot catalytic domain (30 to 397 residues) expressed in baculovirus expression system at 1 uM by FRET assay relative to control

Sequence of Cyclin-dependent kinase 1/cyclin B1 (Homo sapiens) (P06493 whole entry, looked up): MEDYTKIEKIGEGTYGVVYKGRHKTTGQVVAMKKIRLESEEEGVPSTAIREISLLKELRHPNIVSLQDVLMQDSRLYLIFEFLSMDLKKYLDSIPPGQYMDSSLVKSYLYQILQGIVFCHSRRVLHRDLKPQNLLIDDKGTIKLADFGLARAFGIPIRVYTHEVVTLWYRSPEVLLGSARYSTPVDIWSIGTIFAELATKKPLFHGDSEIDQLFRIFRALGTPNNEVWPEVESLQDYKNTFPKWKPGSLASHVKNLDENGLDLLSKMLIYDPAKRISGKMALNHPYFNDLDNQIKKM
Sequence of Cyclin-dependent kinase 1/cyclin B1 (Homo sapiens) (P14635 whole entry, looked up): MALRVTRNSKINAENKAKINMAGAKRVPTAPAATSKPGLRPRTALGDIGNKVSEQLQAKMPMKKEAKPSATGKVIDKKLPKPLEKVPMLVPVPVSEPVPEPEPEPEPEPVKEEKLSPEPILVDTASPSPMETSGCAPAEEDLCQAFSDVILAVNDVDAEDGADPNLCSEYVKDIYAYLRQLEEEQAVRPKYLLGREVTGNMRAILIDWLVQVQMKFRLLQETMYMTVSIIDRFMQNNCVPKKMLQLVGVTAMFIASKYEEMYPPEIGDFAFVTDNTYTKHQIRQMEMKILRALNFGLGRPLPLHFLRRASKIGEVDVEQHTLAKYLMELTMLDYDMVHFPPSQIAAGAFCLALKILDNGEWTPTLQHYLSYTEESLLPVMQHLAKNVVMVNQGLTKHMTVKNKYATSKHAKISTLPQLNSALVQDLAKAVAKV
Sequence of Tyrosine-protein kinase Fes/Fps (Homo sapiens) (P07332 whole entry, the tested form may be a part): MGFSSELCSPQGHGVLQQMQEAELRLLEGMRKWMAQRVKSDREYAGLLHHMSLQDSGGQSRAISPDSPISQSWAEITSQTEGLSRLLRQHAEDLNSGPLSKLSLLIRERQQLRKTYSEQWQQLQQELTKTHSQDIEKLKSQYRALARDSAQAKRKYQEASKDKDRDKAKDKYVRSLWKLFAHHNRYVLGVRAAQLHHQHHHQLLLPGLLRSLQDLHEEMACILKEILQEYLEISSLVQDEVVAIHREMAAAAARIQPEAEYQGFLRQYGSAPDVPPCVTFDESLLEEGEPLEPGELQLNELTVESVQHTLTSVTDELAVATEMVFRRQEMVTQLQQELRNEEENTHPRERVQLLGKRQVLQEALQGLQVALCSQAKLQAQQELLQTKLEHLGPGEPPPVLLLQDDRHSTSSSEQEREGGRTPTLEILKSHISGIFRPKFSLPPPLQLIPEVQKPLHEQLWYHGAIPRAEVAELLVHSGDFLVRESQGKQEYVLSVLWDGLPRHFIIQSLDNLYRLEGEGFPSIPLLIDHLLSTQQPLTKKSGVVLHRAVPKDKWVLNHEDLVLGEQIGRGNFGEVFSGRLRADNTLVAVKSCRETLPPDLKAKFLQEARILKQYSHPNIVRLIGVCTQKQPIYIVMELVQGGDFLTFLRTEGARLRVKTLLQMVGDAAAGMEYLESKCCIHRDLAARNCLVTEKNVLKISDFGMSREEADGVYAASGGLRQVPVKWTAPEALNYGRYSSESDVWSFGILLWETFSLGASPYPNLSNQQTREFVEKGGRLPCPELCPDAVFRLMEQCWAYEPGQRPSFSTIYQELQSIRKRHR
Sequence of Proto-oncogene tyrosine-protein kinase Src (Homo sapiens) (P12931 2-536 limits assumed): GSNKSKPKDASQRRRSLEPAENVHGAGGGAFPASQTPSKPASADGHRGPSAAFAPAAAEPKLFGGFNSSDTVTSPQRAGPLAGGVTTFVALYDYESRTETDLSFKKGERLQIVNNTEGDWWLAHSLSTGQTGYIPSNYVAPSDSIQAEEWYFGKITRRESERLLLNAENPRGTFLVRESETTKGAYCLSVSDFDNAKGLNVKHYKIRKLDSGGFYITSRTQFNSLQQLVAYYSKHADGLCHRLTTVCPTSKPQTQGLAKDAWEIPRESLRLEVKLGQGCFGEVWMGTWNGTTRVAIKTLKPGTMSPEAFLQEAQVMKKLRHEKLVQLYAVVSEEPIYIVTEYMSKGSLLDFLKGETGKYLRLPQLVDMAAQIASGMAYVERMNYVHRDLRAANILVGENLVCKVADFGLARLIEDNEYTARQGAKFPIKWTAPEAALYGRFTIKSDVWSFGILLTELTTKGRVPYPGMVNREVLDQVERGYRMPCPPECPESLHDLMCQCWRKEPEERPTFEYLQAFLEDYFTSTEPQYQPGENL
Sequence of Beta-2 adrenergic receptor (Homo sapiens) (P07550 whole entry, looked up): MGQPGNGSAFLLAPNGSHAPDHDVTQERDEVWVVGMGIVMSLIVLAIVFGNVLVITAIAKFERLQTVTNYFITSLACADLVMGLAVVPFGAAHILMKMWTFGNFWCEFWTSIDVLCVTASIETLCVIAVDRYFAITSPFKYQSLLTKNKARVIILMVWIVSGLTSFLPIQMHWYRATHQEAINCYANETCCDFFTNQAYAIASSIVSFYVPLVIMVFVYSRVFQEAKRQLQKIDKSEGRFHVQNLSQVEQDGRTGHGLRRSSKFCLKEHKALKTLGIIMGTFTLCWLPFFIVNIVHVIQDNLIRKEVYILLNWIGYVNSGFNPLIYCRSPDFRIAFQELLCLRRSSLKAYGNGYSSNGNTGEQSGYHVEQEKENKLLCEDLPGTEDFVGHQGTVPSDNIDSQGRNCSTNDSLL
Sequence of Ephrin type-A receptor 8 (Homo sapiens) (P29322 whole entry, the tested form may be a part): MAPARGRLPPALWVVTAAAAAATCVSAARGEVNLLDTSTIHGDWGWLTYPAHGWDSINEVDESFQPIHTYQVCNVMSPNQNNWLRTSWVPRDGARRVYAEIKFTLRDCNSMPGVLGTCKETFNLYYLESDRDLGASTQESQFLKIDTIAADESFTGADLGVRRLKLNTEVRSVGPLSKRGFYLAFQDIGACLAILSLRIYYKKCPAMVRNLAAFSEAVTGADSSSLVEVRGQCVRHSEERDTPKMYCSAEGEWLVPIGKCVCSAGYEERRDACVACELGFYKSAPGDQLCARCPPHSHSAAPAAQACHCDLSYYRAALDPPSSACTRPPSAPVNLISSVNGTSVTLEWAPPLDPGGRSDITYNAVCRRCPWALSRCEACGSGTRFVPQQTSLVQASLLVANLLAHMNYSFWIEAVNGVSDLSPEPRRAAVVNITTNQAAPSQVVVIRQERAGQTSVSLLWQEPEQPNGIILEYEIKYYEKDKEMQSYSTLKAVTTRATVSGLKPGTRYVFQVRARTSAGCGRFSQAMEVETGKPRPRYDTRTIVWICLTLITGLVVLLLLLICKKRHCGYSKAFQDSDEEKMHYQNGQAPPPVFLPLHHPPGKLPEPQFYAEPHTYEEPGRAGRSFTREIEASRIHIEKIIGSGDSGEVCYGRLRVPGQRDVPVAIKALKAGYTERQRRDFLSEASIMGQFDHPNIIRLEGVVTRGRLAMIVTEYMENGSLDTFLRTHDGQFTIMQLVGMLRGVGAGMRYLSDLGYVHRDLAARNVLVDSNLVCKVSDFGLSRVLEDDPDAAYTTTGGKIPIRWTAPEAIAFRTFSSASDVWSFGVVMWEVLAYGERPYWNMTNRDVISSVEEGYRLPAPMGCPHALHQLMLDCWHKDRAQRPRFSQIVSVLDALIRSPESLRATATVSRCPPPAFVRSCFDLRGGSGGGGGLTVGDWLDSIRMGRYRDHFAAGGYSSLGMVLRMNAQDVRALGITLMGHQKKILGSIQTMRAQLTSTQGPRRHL
Sequence of Macrophage-stimulating protein receptor (Homo sapiens) (Q04912 25-304 limits assumed): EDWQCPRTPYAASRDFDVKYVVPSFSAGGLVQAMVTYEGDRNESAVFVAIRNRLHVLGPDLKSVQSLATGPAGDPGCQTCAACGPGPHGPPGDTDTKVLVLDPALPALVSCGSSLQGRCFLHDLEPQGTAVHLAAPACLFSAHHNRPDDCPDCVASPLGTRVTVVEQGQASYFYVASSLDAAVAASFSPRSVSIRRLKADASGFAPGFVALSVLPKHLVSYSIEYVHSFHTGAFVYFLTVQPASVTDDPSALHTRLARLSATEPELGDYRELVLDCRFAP
Sequence of Macrophage-stimulating protein receptor (Homo sapiens) (Q04912 310-1400 limits assumed): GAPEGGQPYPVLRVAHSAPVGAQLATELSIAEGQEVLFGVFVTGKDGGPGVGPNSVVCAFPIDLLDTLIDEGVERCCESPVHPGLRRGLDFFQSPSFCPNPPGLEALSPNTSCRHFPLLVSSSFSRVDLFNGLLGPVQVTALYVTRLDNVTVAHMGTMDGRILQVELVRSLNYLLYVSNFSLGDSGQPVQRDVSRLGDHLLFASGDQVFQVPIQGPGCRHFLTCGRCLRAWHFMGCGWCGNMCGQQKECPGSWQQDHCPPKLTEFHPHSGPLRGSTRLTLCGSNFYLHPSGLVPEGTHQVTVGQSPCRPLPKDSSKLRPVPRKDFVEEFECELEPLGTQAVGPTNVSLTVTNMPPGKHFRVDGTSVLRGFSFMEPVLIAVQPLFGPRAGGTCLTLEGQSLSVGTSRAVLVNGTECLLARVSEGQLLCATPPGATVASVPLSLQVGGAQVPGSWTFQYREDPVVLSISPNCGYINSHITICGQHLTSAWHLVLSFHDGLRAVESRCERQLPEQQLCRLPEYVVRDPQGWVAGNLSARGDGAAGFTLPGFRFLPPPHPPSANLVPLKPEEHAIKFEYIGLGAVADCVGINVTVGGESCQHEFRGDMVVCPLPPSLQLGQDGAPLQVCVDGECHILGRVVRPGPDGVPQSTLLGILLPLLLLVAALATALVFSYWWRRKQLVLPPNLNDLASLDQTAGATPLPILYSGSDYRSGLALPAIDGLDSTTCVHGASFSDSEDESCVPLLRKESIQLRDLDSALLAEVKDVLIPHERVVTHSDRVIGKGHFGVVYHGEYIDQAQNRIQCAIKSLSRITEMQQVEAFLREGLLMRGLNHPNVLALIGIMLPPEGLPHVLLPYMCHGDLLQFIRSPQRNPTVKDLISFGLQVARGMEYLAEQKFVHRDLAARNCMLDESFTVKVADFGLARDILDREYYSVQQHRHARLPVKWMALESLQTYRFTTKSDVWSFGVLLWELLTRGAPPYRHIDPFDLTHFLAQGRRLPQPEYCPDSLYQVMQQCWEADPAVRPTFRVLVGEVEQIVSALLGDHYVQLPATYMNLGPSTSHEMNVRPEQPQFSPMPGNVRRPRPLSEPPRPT

CC(C)n1nc(-c2cnc(N)c(OC(F)(F)F)c2)cc1[C@H]1[C@@H]2CN(C3COC3)C[C@@H]21
inhibition [1]: 34.2%
Activity [2]: > 50%
inhibition [3]: 7%
inhibition [4]: -1.4%
inhibition [5]: 8.7%
inhibition [6]: 5.3%
inhibition [7]: 9.4%
inhibition [8]: -0.8%
inhibition [9]: -1.6%
Activity [10]: > 50%
inhibition [11]: 23.8%
inhibition [12]: 1.1%
inhibition [13]: 16%
inhibition [14]: -4.6%
inhibition [15]: 22.5%
inhibition [16]: 5.9%
Activity [17]: > 50%
inhibition [18]: 30.3%
Activity [19]: > 50%
inhibition [20]: -0.6%
inhibition [21]: 1.7%
inhibition [22]: 8.1%
IC50 [23]: > 10 µM
inhibition [24]: -5.3%
inhibition [25]: 0.1%
inhibition [26]: 17.1%
inhibition [27]: 14.3%

Nc1ncc(-c2cc([C@H]3[C@@H]4CN(C5COC5)C[C@@H]43)n(CC3CC3)n2)cc1C(F)(F)F
inhibition [1]: 41.4%
Activity [2]: > 50%
inhibition [3]: 3.9%
inhibition [4]: -1.6%
inhibition [5]: 18.6%
inhibition [6]: 27.4%
inhibition [7]: 11.5%
inhibition [8]: 9.6%
inhibition [9]: -0.8%
Activity [10]: > 50%
inhibition [11]: 22%
inhibition [12]: -3.8%
inhibition [13]: 2.4%
inhibition [14]: -4%
inhibition [15]: 37%
inhibition [16]: 0.6%
Activity [17]: > 50%
inhibition [18]: 22.4%
Activity [19]: > 50%
inhibition [20]: 4.5%
inhibition [21]: 3.8%
inhibition [22]: -0.8%
IC50 [23]: > 10 µM
inhibition [24]: 3.1%
inhibition [25]: -1.1%
inhibition [26]: 21.1%
inhibition [27]: 3.4%
